From ChEMBL document CHEMBL1149772, “GdCl(3) catalysed Grieco condensation: a facile approach for the synthesis of novel pyrimidine and annulated pyrimidine fused indazole derivatives in single pot under mild conditions and their anti-microbial activity” (2008)
Values after ≈ are worked out from the molar mass of the structure shown.

How the values were obtained:
Assay type in all cases: functional
Bacillus subtilis = assay: Antibacterial activity against Bacillus subtilis MTCC 441 by broth dilution method
Summary of the method: (§1)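 Test bacteria kept on nutrient agar slants and subcultured in Petri dishes before testing. Nutrient agar and nutrient broth media. Compounds dissolved in acetone. MIC determined by broth dilution.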

Staphylococcus aureus = assay: Antibacterial activity against Staphylococcus aureus MTCC 96 by broth dilution method; summary of the method: as §1
Candida albicans [1] = assay: Antifungal activity against Candida albicans MTCC 227 at 150 ug/ml by agar cup diffusion method; settings: read-out: IZ
Summary of the method: (§2)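 Agar cup diffusion on autoclaved potato dextrose agar (15 lb/inch², 20 min). A week-old culture was spread over the solidified agar, and 6 mm cups were bored. Compounds were in DMSO at 100–150; amphotericin-B reference at 50; DMSO control. Plates held at 28 °C for 48 h. Inhibition zone diameter read in mm.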

Aspergillus niger [2] = assay: Antifungal activity against Aspergillus niger MTCC 1344 at 150 ug/ml by agar cup diffusion method; settings: read-out: IZ; summary of the method: as §2
Candida albicans [3] = assay: Antifungal activity against Candida albicans MTCC 227 at 100 ug/ml by agar cup diffusion method; settings: read-out: IZ; summary of the method: as §2
Aspergillus niger [4] = assay: Antifungal activity against Aspergillus niger MTCC 1344 at 100 ug/ml by agar cup diffusion method; settings: read-out: IZ; summary of the method: as §2
Pseudomonas aeruginosa = assay: Antibacterial activity against Pseudomonas aeruginosa MTCC 1688 by broth dilution method; summary of the method: as §1
Escherichia coli = assay: Antibacterial activity against Escherichia coli MTCC 443 by broth dilution method; summary of the method: as §1
Aspergillus niger [5] = assay: Antifungal activity against Aspergillus niger MTCC 1344 at 50 ug/ml by agar cup diffusion method; settings: MTCC 1344, read-out: IZ; summary of the method: as §2
Rhizopus arrhizus [6] = assay: Antifungal activity against Rhizopus oryzae MTCC 262 at 50 ug/ml by agar cup diffusion method; settings: MTCC 262, read-out: IZ; summary of the method: as §2
Candida albicans [7] = assay: Antifungal activity against Candida albicans MTCC 227 at 50 ug/ml by agar cup diffusion method; settings: MTCC 227, read-out: IZ
Saccharomyces cerevisiae = assay: Antifungal activity against Saccharomyces cerevisiae MTCC 36 at 50 ug/ml by agar cup diffusion method; settings: MTCC 36, read-out: IZ; summary of the method: as §2
Rhizopus arrhizus [8] = assay: Antifungal activity against Rhizopus oryzae MTCC 262 at 100 ug/ml by agar cup diffusion method; settings: read-out: IZ; summary of the method: as §2
Rhizopus arrhizus [9] = assay: Antifungal activity against Rhizopus oryzae MTCC 262 at 150 ug/ml by agar cup diffusion method; settings: read-out: IZ; summary of the method: as §2

| Structure (SMILES) | MIC (Bacillus subtilis) [µg/mL] | MIC (Staphylococcus aureus) [µg/mL] | zone of inhibition at 150 µg/mL (Candida albicans [1]) [mm] | zone of inhibition at 150 µg/mL (Aspergillus niger [2]) [mm] | zone of inhibition at 100 µg/mL (Candida albicans [3]) [mm] | zone of inhibition at 100 µg/mL (Aspergillus niger [4]) [mm] | MIC (Pseudomonas aeruginosa) [µg/mL] | MIC (Escherichia coli) [µg/mL] | zone of inhibition at 50 µg/mL (Aspergillus niger [5]) [mm] | zone of inhibition at 50 µg/mL (Rhizopus arrhizus [6]) [mm] | zone of inhibition at 50 µg/mL (Candida albicans [7]) [mm] | zone of inhibition at 50 µg/mL (Saccharomyces cerevisiae) [mm] | zone of inhibition at 100 µg/mL (Rhizopus arrhizus [8]) [mm] | zone of inhibition at 150 µg/mL (Rhizopus arrhizus [9]) [mm] |
| --- | --- | --- | --- | --- | --- | --- | --- | --- | --- | --- | --- | --- | --- | --- |
| C=CC1(C)CCNc2c3c(C(F)(F)F)cc(-c4ccccc4)c(C#N)c3nn21 (configuration not stated) | 150 (≈ 392 µM) | 75 (≈ 196 µM) | 8 | 8 | 7 | 7 | 150 (≈ 392 µM) | 150 (≈ 392 µM) | – | – | – | – | – | – |
| N#Cc1c(-c2ccccc2)cc(C(F)(F)F)c2c3n(nc12)C(c1ccccc1)CCN3 (configuration not stated) | 50 (≈ 119 µM) | 50 (≈ 119 µM) | – | – | – | – | 50 (≈ 119 µM) | 25 (≈ 59.7 µM) | – | – | – | – | – | – |
| N#Cc1c(-c2ccccc2)cc(C(F)(F)F)c2c3n(nc12)[C@H]1C=CC[C@H]1CN3 | 150 (≈ 394 µM) | 37.5 (≈ 98.6 µM) | 9 | 10 | – | – | 75 (≈ 197 µM) | 37.5 (≈ 98.6 µM) | – | – | – | – | – | – |
| C[C@@H]1[C@H](O)[C@@H](C)/C=C/C=C/C=C/C=C/C=C/C=C/C=C/[C@H](O[C@@H]2O[C@H](C)[C@@H](O)[C@H](N)[C@@H]2O)C[C@@H]2O[C@](O)(C[C@@H](O)C[C@@H](O)[C@H](O)CC[C@@H](O)C[C@@H](O)CC(=O)O[C@H]1C)C[C@H](O)[C@H]2C(=O)O [AMPHOTERICIN B] | – | – | – | – | – | – | – | – | 23.5 | 26 | 22 | 23 | – | – |
| N#Cc1c(-c2ccccc2)cc(C(F)(F)F)c2c3n(nc12)[C@H]1OCCC[C@H]1CN3 | 150 (≈ 377 µM) | 75 (≈ 188 µM) | – | – | – | – | 150 (≈ 377 µM) | 75 (≈ 188 µM) | – | – | – | – | 9 | – |
| N#Cc1c(-c2ccccc2)cc(C(F)(F)F)c2c3n(nc12)[C@H]1c2ccccc2C[C@H]1CN3 | 75 (≈ 174 µM) | 150 (≈ 348 µM) | – | 9 | – | – | 150 (≈ 348 µM) | 75 (≈ 174 µM) | – | – | – | – | 7 | 9 |
| CC1(c2ccccc2)CCNc2c3c(C(F)(F)F)cc(-c4ccccc4)c(C#N)c3nn21 (configuration not stated) | 75 (≈ 173 µM) | 75 (≈ 173 µM) | 9 | – | 8 | – | 75 (≈ 173 µM) | 37.5 (≈ 86.7 µM) | – | – | – | – | – | 12 |
| N#Cc1c(-c2ccccc2)cc(C(F)(F)F)c2c3n(nc12)[C@@]1(c2ccccc2)CCCC[C@H]1CN3 | 75 (≈ 159 µM) | 37.5 (≈ 79.4 µM) | 11 | 10 | 9 | – | 75 (≈ 159 µM) | 37.5 (≈ 79.4 µM) | – | – | – | – | – | 9 |
| C=CC1(C)CCNc2c3c(-c4ccccc4)cc(C(F)(F)F)c(C#N)c3nn21 (configuration not stated) | 75 (≈ 196 µM) | 150 (≈ 392 µM) | – | – | – | – | 75 (≈ 196 µM) | 150 (≈ 392 µM) | – | – | – | – | – | – |
| N#Cc1c(C(F)(F)F)cc(-c2ccccc2)c2c3n(nc12)C(c1ccccc1)CCN3 (configuration not stated) | – | – | – | – | – | – | – | – | – | – | – | – | 8 | 10 |
| N#Cc1c(C(F)(F)F)cc(-c2ccccc2)c2c3n(nc12)[C@H]1OCCC[C@H]1CN3 | 150 (≈ 377 µM) | 150 (≈ 377 µM) | 10 | – | 8 | – | 150 (≈ 377 µM) | 75 (≈ 188 µM) | – | – | – | – | – | 9 |
| N#Cc1c(-c2ccccc2)cc(C(F)(F)F)c2c3n(nc12)[C@H]1C=CCC[C@H]1CN3 | 150 (≈ 380 µM) | 75 (≈ 190 µM) | 8 | 12 | 7 | 10 | 75 (≈ 190 µM) | 37.5 (≈ 95.1 µM) | – | – | – | – | 8 | 12 |
